Experimental findings from ChEMBL document CHEMBL3997772, “Tyrosyl-DNA Phosphodiesterase 1 Inhibitors: Usnic Acid Enamines Enhance the Cytotoxic Effect of Camptothecin” (J Nat Prod, 2016) are described below.

Data set [1] deals with T1, Tyrosyl-DNA phosphodiesterase 1 (Homo sapiens, UniProt Q9NUW8). Briefly: Inhibition of recombinant TDP1 (unknown origin) using 5'-(5,6 FAM-aac gtc agg gtc ttc c-BHQ1)-3' as substrate measured at 1 min interval by fluorimetric method. The method in brief: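 Recombinant TDP1 1.3 nM with 50 nM FAM/BHQ1 biosensor in 50 mM Tris-HCl pH 8.0, 50 mM NaCl, 7 mM β-mercaptoethanol, 26 °C. Fluorescence read each minute (Ex485/Em520). Slope over 0–7 min linear phase compared with DMSO control; IC50 from 11-point concentration-response curve.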
T1 sequence (Q9NUW8 whole entry): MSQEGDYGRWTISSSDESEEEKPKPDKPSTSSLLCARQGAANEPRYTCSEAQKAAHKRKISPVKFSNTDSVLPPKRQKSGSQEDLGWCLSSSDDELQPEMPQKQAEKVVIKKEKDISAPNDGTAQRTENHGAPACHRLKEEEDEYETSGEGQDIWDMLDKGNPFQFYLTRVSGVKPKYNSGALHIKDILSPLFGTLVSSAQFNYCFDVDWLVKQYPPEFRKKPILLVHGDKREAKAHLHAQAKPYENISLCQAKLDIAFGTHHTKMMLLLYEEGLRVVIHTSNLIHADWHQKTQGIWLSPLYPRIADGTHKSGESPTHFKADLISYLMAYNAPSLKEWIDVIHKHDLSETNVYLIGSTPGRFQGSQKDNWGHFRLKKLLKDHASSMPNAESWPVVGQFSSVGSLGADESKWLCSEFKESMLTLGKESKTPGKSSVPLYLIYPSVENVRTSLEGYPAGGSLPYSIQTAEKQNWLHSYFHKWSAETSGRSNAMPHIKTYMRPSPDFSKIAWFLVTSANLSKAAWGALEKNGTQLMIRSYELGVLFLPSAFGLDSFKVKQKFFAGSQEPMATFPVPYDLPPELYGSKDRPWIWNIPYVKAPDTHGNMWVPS

The nature of data set [2]: Cytotoxicity against human MCF7 cells over expressing TDP1 assessed as reduction in viable cells after 72 hrs by MTT assay. The data set is classed as cell-based. Conditions: MCF7 cells overexpressing TDP1. The method in brief:
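MCF-7 cells (~2000/well) grown 24 h at 37 °C in IMDM, 5% CO2, then exposed to 0.1–100 μM compound for 72 h. Viable cells by MTT test; CC50 = concentration reducing cell number 50% vs untreated controls; average of three independent experiments.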

Data set [3] addresses T1, Tyrosyl-DNA phosphodiesterase 1. The experiment in a line: Inhibition of TDP1 in human MCF7 cells assessed as potentiation of camptothecin-induced cytotoxicity by measuring fold reduction in camptothecin CC50 at 0.5 uM after 72 hrs by MTT assay relative to camptothecin alone. The data set is classed as cell-based. The gist of the method: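 MCF-7 cells (~2000/well), pre-grown 24 h at 37 °C in IMDM, 5% CO2, treated with graded camptothecin plus 0.5 μM enamine for 72 h. Viability by MTT; camptothecin CC50 taken as 50% reduction in cell number vs untreated controls, compared with and without enamine.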
Background: Formazan colour is commonly taken as a measure of viable cells.

The target is the same in data set [4]. The experiment in a line: Inhibition of TDP1 in human A549 cells assessed as potentiation of camptothecin-induced cytotoxicity by measuring fold reduction in camptothecin CC50 at 0.5 uM after 72 hrs by MTT assay relative to camptothecin alone. The format is cell-based. The gist of the method:
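A-549 cells treated with graded camptothecin plus 0.5 μM enamine; viability by MTT after 72 h. Camptothecin CC50 compared with and without enamine.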

Data set [5] in a line: Cytotoxicity against human A549 cells assessed as reduction in viable cells after 72 hrs by MTT assay. The data set is classed as cell-based. The gist of the method: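 A-549 cells treated with compounds; after 72 h, viable cells measured by MTT colorimetric test. CC50 = concentration reducing cell number by 50% versus untreated controls.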
Data set [6] addresses T1, Tyrosyl-DNA phosphodiesterase 1. The experiment in a line: Inhibition of recombinant TDP1 (unknown origin) assessed as reduction in BHQ1 excision from 3'-end of [32P]-labeled oligonucleotide substrate after 20 mins by polyacrilamide gel electrophoresis.

Regarding `CC(=O)c1c(O)c(C)c(O)c2c1OC1=CC(=O)/C(=C(/C)Nc3ccc(Br)cc3)C(=O)[C@]12C`, the IC50 (in general, the midpoint of a concentration-inhibition curve) in data set [1] is 0.57 µM. The CC50 (as a rule, the concentration that lowers cell viability or growth by half) at 72 h in data set [2] was 10.6 µM. In addition, the fold change (FC) in data set [3] was found to be 0.92.
The like results for `CC(=O)c1c(O)c(C)c(O)c2c1OC1=CC(=O)/C(=C(/C)Nc3ccc(F)cc3)C(=O)[C@@]12C` were, in that order, 1.54 µM, 22.2 µM and 2.1.
In the case of `CC(=O)c1c(O)c(C)c(O)c2c1OC1=CC(=O)/C(=C(/C)NCCN(C)C)C(=O)C12C` (stereo not given), the half-maximal inhibitory concentration (IC50) in data set [1] was more than 100 µM. The CC50 at 72 h in data set [2] was 33 µM.
The like results for `CC(=O)C1=C(O)C=C2Oc3c(C(C)=O)c(O)c(C)c(O)c3[C@@]2(C)C1=O` [(+)-USNIC ACID] were, in that order, more than 100 µM and 52.3 µM.
For `CC(=O)c1c(O)c(C)c(O)c2c1OC1=CC(=O)/C(=C(/C)Nc3ccc(Cl)cc3)C(=O)[C@@]12C`, in data set [1], the IC50 turned out to be 1.81 µM. The CC50 at 72 h in data set [2] is more than 50 µM. Moreover, the fold change (FC) in data set [3] was found to be 0.51.
The matching figures for `CC(=O)c1c(O)c(C)c(O)c2c1OC1=CC(=O)/C(=C(/C)Nc3ccccc3)C(=O)[C@@]12C`: 1.53 µM, more than 50 µM and 1.2.
The like results for `CC(=O)c1c(O)c(C)c(O)c2c1OC1=CC(=O)/C(=C(/C)Nc3ccc(F)cc3)C(=O)[C@]12C` were, in that order, 0.94 µM, more than 50 µM and 1.6.
The like results for `CC(=O)c1c(O)c(C)c(O)c2c1OC1=CC(=O)/C(=C(/C)Nc3ccccc3)C(=O)[C@]12C` were, in that order, 1.92 µM, 39 µM and 1.
Consider `CC(=O)c1c(O)c(C)c(O)c2c1OC1=CC(=O)/C(=C(/C)NCCCN3CCOCC3)C(=O)C12C` (stereo not given), for which the IC50 in data set [1] was more than 100 µM. In data set [2], the CC50 at 72 h was 24 µM.
With `CC(=O)c1c(O)c(C)c(O)c2c1OC1=CC(=O)/C(=C(/C)NCCc3ccc(O)cc3)C(=O)[C@@]12C`, the IC50 in data set [1] is 0.79 µM. The fold change (FC) in data set [4] was 1.3; in data set [3], 12.8. Moreover, the CC50 at 72 h in data set [5] was 70 µM; in data set [2], 21.5 µM.
For the compound `CC(=O)c1c(O)c(C)c(O)c2c1OC1=CC(=O)/C(=C(/C)Nc3ccc(Cl)cc3)C(=O)[C@]12C`, the IC50 in data set [1] came to 1.62 µM. For the same compound, the CC50 at 72 h in data set [2] was found to be 16 µM. Moreover, in data set [3], the fold change (FC) stood at 0.35.
As for `CC(=O)c1c(O)c(C)c(O)c2c1OC1=CC(=O)/C(=C(/C)Nc3cccc(F)c3)C(=O)C12C` (stereo not given), in data set [1], the IC50 came to 1.39 µM. Also, the fold change (FC) was 1.6 in data set [4] and 12.8 in data set [3]. Further, the figures for the CC50 at 72 h in data set [5] and in data set [2] were more than 100 µM and 35 µM, respectively.
Take `CC(=O)C1=C(O)C=C2Oc3c(C(C)=O)c(O)c(C)c(O)c3[C@]2(C)C1=O` [(-)-USNIC ACID]: the IC50 in data set [1] was more than 100 µM.
`CC(=O)c1c(O)c(C)c(O)c2c1OC1=CC(=O)/C(=C(/C)Nc3ccc(Br)cc3)C(=O)[C@@]12C`: the IC50 in data set [1] was determined as 0.26 µM; in data set [6], 4.6 µM. Further, the CC50 at 72 h in data set [2] was 39.3 µM. Further, the fold change (FC) in data set [3] was 1.5.
As to `CC(=O)c1c(O)c(C)c(O)c2c1OC1=CC(=O)/C(=C(/C)NCCCc3cc(C(C)(C)C)c(O)c(C(C)(C)C)c3)C(=O)C12C` (stereo not given), the IC50 in data set [1] was 0.16 µM. The values for the fold change (FC) in data set [4] and in data set [3] were 3.5 and 10.5, respectively. The figures for the CC50 at 72 h in data set [5] and in data set [2] were more than 100 µM and more than 50 µM, respectively.
The matching figures for `CC(=O)c1c(O)c(C)c(O)c2c1OC1=CC(=O)/C(=C(/C)Nc3cccc(Br)c3)C(=O)C12C` (stereo not given): 0.75 µM, 1.2, 12.5, more than 100 µM and 18.1 µM.
For the compound `CC(=O)c1c(O)c(C)c(O)c2c1OC1=CC(=O)/C(=C(/C)NCCc3cc(C(C)(C)C)c(O)c(C(C)(C)C)c3)C(=O)C12C` (stereo not given), in data set [1], the IC50 came out at 0.19 µM. For the same compound, the CC50 at 72 h in data set [2] is more than 50 µM. In addition, the fold change (FC) in data set [3] was determined as 1.7.
